Assay outcomes (PubChem)
ERp5 block – inhibitors of human ERp5. 350,000 compounds, 0.05% hits. AID 651711. ERp5 insulin aggregation, absorbance 650 nm, 90 min. Q15084. inhibition, % at 9.99 µM;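 active = mean replicate inhibition above about 25%, with every replicate also reaching it, limit read from the data, passing the limit was not always enough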
Target sequence (Q15084 whole entry, looked up): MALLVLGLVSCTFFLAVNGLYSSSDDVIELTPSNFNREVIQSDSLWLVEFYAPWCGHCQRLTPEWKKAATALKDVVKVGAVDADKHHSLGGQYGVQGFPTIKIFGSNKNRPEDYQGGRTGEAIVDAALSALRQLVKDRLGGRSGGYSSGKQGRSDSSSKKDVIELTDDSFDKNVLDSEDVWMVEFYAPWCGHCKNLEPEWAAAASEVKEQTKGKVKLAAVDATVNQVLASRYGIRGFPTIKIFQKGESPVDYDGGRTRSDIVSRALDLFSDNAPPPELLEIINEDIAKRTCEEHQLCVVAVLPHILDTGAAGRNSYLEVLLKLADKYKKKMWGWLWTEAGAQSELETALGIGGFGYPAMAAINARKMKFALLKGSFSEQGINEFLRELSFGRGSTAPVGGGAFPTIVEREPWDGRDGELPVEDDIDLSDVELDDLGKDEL
PDI inh – blocks human protein disulfide isomerase activity; P07237; PDI insulin aggregation turbidity, A650, 90 min; inhibition, % at 10 µM; 350,000 compounds, 0.052% hits; AID 588391;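 active = mean inhibition across replicates of 30% or more, whatever share of single replicates reach that level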
PglD inh – inhibitors of Campylobacter jejuni PglD acetyltransferase. inhibition, % at 12.5 µM. purified PglD enzyme, DTNB colorimetric CoA detection. AID 602405. 360,000 compounds, 0.098% hits; in the data active = inhibition above about 16%, passing the limit was not always enough
RAD54 inh – blocks human RAD54 Holliday junction branch migration | inhibition, % at 10.4 µM | Q92698 | AID 602329 | 360,000 compounds, 0.14% hits | FAM/BHQ fluorescence;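 active = mean normalized replicate activity at least 40 and at least half of replicates scoring 40 or more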;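 note: 0% = median of neutral control wells and 100% = median of positive control wells; inhibitors cause a drop in the FAM fluorescence signal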
FN deposition inh – fibronectin deposition inhibition; AH1F fibroblasts, Alexa488-fibronectin deposition fluorescence, overnight; inhibition, % at 12.6 µM; 350,000 compounds, 0.086% hits; AID 743247;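 active = mean inhibition across replicates of 30% or more, regardless of how many single replicates reach that level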;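 note: positive control wells lacked labelled fibronectin entirely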
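Measured by – fluorescence 485/525 nm · System – AH1F fibroblast monolayer, labelled fibronectin deposition · Amount – 10000 cells per well · Buffer or medium – serum-reduced DMEM (2% serum) · Doses – single dose, pinned · Also added – fluorescent fibronectin at 24 nM final · Schedule – 1 h cell attachment, overnight exposure to compound and label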
S100A4 inh HTS – inhibitors of human S100A4 binding to myosin IIA peptide | S100A4/TAMRA-MyoIIA peptide fluorescence polarization | inhibition, % at 10.7 µM | P26447 | 360,000 compounds, 0.14% hits;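 active = mean inhibition of at least 70% across replicates, with every replicate also reaching that level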
Target sequence (P26447 whole entry, looked up): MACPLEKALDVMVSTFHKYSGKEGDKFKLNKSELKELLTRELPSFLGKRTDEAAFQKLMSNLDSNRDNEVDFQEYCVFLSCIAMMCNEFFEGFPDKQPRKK
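Test system: S100A4 monomer protein; Medium: HEPES pH 7.2 with CaCl2, KCl, NaCl, DTT, Triton; Probe or stimulus: TAMRA-labelled myosin IIA heavy-chain peptide probe, 5 nM; Doses: one dose per compound; Times: polarization read 5 min after assay mix addition, stable 5–60 min; Benchmarks: neutral control DMSO, positive control TFP.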
* marks the source's active call; other numbers are inactive results. Only some compounds are listed: those with a hit (about 0.44% of all), similar ones and a draw of the others.

How did CN1CCN(C2=C(Cl)C(=O)c3ccccc3C2=O)CC1 do in these assays?
ERp5 block: 0; PDI inh: 41*; FN deposition inh: -1; S100A4 inh HTS: 4

Results for COc1ccc(CN(C)C[C@@H]2Oc3ccc(NC(=O)NC4CCCCC4)cc3C(=O)N([C@@H](C)CO)C[C@H]2C)cc1 ?
ERp5 block: 8; PglD inh: -3; RAD54 inh: 63*; S100A4 inh HTS: 9

How did CC(C)NC(=O)N(C)C[C@@H]1Oc2ccc(NC(=O)Cc3cn(C)c4ccccc34)cc2C(=O)N([C@@H](C)CO)C[C@@H]1C do in these assays?
ERp5 block: -3; PglD inh: 3; RAD54 inh: -6; S100A4 inh HTS: -33

What do the screens show for `CCC(=O)N1[C@H](C(=O)N[C@H](C)c2ccccc2)[C@@H](CO)[C@@H]2Cn3c(cccc3=O)[C@@H]21`?
ERp5 block: 2; S100A4 inh HTS: 5

Results for CCC(=O)N1CC2(C1)CN(C(=O)CN1CCOCC1)[C@H](CO)c1c2c2ccc(OC)cc2n1C ?
ERp5 block: 4; S100A4 inh HTS: -13

Results for CC(C)NC(=O)N(C)C[C@@H]1Oc2ccc(NC(=O)Cc3cn(C)c4ccccc34)cc2C(=O)N([C@H](C)CO)C[C@H]1C ?
ERp5 block: -4; PglD inh: 26*; RAD54 inh: 8; S100A4 inh HTS: -8

How did Cc1ccc(C(=O)N/N=C\c2ccc(OC(=O)c3cccc(F)c3)cc2)cn1 do in these assays?
ERp5 block: 0; PDI inh: -89; PglD inh: 3; RAD54 inh: 3; FN deposition inh: -4; S100A4 inh HTS: -5

What do the screens show for `O=S(=O)(c1ccccc1F)N1CC[C@@H]2[C@H]1c1cc(-c3cccc(F)c3)ccc1N[C@@H]2CO`?
PglD inh: -2; RAD54 inh: 14; FN deposition inh: 64*

Results for Cc1c2c(cc3c1[nH]c1ccccc13)C=NCC2 ?
ERp5 block: 3; PDI inh: 12; PglD inh: -2; RAD54 inh: 58*; FN deposition inh: -16; S100A4 inh HTS: -25

How did COc1cc2c3nnc(-c4ccccc4)c-3cn(Cc3ccc(F)cc3)c2cc1OC do in these assays?
ERp5 block: 3; PDI inh: -24; FN deposition inh: 9; S100A4 inh HTS: -3

Results for O=S(=O)(c1ccc(F)cc1)N1C[C@H]2[C@@H](c3ccccc31)[C@H](CO)N2Cc1ccccc1Cl ?
ERp5 block: 0; PglD inh: 8; RAD54 inh: -12; FN deposition inh: -7; S100A4 inh HTS: 100*

How did COC(=O)C[C@H]1C[C@@H]2c3cc(NC(=O)Cc4ccncc4)ccc3O[C@@H]2[C@@H](CO)O1 do in these assays?
ERp5 block: 60*; PglD inh: 0; RAD54 inh: 2; FN deposition inh: -7; S100A4 inh HTS: 0

Results for O=C(c1ccccc1F)N1CC(=O)N2[C@H](CO)[C@H](c3ccc(C#Cc4ccccc4)cc3)[C@H]2C1 ?
ERp5 block: 2; FN deposition inh: -9; S100A4 inh HTS: -6

Results for CCCNC(=O)C[C@@H]1C[C@@H]2c3cc(NS(C)(=O)=O)ccc3O[C@@H]2[C@@H](CO)O1 ?
PglD inh: 2; RAD54 inh: -9; FN deposition inh: -13; S100A4 inh HTS: 7

What do the screens show for `C[C@@H]1CN([C@H](C)CO)S(=O)(=O)c2ccc(C#CC3(O)CCCC3)cc2O[C@@H]1CN(C)C(=O)Cc1cccnc1`?
ERp5 block: 0; PglD inh: -1; RAD54 inh: 1; FN deposition inh: -18; S100A4 inh HTS: 6

How did CCCCOC(=O)c1cc(-c2ccc(/C=N/n3cnnc3)o2)ccc1Cl do in these assays?
PDI inh: -4; PglD inh: 7; RAD54 inh: 3

Results for CC(C)(C)OC(=O)C[C@H]1C/C=C\C[C@H](CC(=O)N[C@H](CO)Cc2ccccc2)C(=O)N[C@H](Cc2ccccc2)COC1=O ?
ERp5 block: -4; PDI inh: 0; PglD inh: 3; RAD54 inh: -1; FN deposition inh: 1; S100A4 inh HTS: 108*

What do the screens show for `COc1ccccc1CNc1nc(NCc2cnc(C)cn2)c2sccc2n1`?
ERp5 block: 1; PDI inh: -8; PglD inh: -6; RAD54 inh: -2; FN deposition inh: 35*; S100A4 inh HTS: -6

Results for COc1ccc(CN(C)C[C@H]2Oc3ccc(NC(=O)Nc4ccccc4)cc3C(=O)N([C@@H](C)CO)C[C@@H]2C)cc1 ?
ERp5 block: -7; PglD inh: 8; RAD54 inh: 5; S100A4 inh HTS: 5

What do the screens show for `CC(C)NC(=O)N(C)C[C@H]1Oc2ccc(NC(=O)CCCN(C)C)cc2C(=O)N([C@H](C)CO)C[C@H]1C`?
ERp5 block: 0; PglD inh: 0; RAD54 inh: -8; S100A4 inh HTS: 111*

Results for COc1ccc(C#Cc2cnc3c(c2)C(=O)N([C@H](C)CO)C[C@H](C)[C@@H](CN(C)C(=O)CC2CC2)O3)cc1 ?
ERp5 block: 1; PglD inh: 0; RAD54 inh: -12; FN deposition inh: 0; S100A4 inh HTS: -10

How did COc1ccc(-c2coc3c(C)c4oc(=O)c(CCC(=O)O)c(C)c4cc23)cc1 do in these assays?
PDI inh: 52*; PglD inh: 5; RAD54 inh: 2

Results for COc1cc(NCCCC(C)N)c2ncccc2c1 (stereo unspecified) ?
PDI inh: -2; RAD54 inh: 69*

Results for CCNC(=O)C1CC(=O)N(Cc2ccc(F)cc2)C(=Nc2ccc(OC)cc2)S1 (stereo unspecified) ?
ERp5 block: -9; PDI inh: 4; S100A4 inh HTS: -5

What do the screens show for `Cc1nn(C)cc1NC(=O)C[C@@H]1CC[C@@H]2[C@@H](COc3ccc(NC(=O)C4CCC4)cc3C(=O)N2C)O1`?
FN deposition inh: -16

Results for Cc1ccc(CNC(=O)Cn2cnc(C(=O)Nc3ccc(C)c(C)c3)n2)o1 ?
ERp5 block: 2; PDI inh: 5; PglD inh: 4; RAD54 inh: 5; FN deposition inh: 5; S100A4 inh HTS: 76*

What do the screens show for `CC(=O)N1CCN(c2ccc(NC(=O)c3ccc([N+](=O)[O-])o3)cc2Cl)CC1`?
ERp5 block: 0; PDI inh: -7; PglD inh: -1; RAD54 inh: -1; FN deposition inh: 17; S100A4 inh HTS: 1

Results for CN(C)C(=O)C[C@@H]1C[C@H]2c3cc(NS(C)(=O)=O)ccc3O[C@H]2[C@@H](CO)O1 ?
ERp5 block: 93*; PglD inh: 1; RAD54 inh: 1; FN deposition inh: -4; S100A4 inh HTS: 4

What do the screens show for `CN1/C(=C\C=C2/C(=O)Oc3ccccc3C2=O)C(C)(C)c2ccccc21`?
ERp5 block: -9; FN deposition inh: -32; S100A4 inh HTS: 178*
